In ChEMBL document CHEMBL1641469, “New Hedgehog/GLI signaling inhibitors from Excoecaria agallocha” (Bioorg Med Chem Lett, 2011):
pIC50: −log10 of the molar value. Activity calls are given as the source filed them. The rule behind the calls is not given here.

Legend:
[1] = Inhibition of human HH/Gli1-mediated transcriptional activity in tetracycline-treated human HaCaT cells treated after 12 hrs of tetracycline addition by luciferase reporter gene assay; type: cell-based; settings: for IC50: hacat; for pIC50: Homo sapiens, HaCaT, 12 h, read-out: IC50
How it was run: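 HaCaT cells carrying a GLI1-driven luciferase construct, seeded at 2 × 10⁵ cells per well; compounds added 12 h after tetracycline induction; luciferase activity and cell viability read at the same time point.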

PANC-1 [2] = test: Cytotoxicity against human PANC1 cells after 24 hrs by FMCA method; type: functional, cell-based; settings: PANC-1, 24 h
How it was run: (§1)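 Cells (PANC1, DU145, C3H10T1/2) exposed to compounds in 0.05% DMSO; viability measured, n = 3; IC50 values derived from concentration–response.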

DU-145 = test: Cytotoxicity against human DU145 cells after 24 hrs by FMCA method; type: functional, cell-based; settings: DU-145, 24 h; how it was run: as §1
[3] = Cytotoxicity against mouse C3H10T1/2 cells after 24 hrs by FMCA method; type: functional, cell-based; settings: C3H 10T1/2, 24 h; how it was run: as §1
PANC-1 [4] = test: Inhibition of human HH/Gli1-mediated expression of PTCH in human PANC1 cells by Western blot analysis; type: cell-based
How it was run: (§2)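 PANC1 cells treated, then full, cytosolic and nuclear fractions prepared; GLI1, PTCH and BCL2 protein levels assessed by Western blotting.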

PANC-1 [5] = test: Inhibition of human HH/Gli1-mediated PTCH mRNA expression in human PANC1 cells at 0.7 to 1.4 uM by RT-PCR analysis; type: cell-based
How it was run: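 PANC1 cells treated in 0.05% DMSO; Ptch mRNA quantified by RT-PCR with GAPDH as internal control; n = 3.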

PANC-1 [6] = test: Inhibition of human HH/Gli1-mediated expression of BCL-2 in human PANC1 cells by Western blot analysis; type: cell-based; how it was run: as §2
PANC-1 [7] = test: Inhibition of human HH/Gli1-mediated induction of nuclear Gli1 level in human PANC1 cells at 1.6 uM by Western blot analysis; type: cell-based; how it was run: as §2
PANC-1 [8] = test: Inhibition of human HH/Gli1-mediated PTCH mRNA expression in human PANC1 cells transfected with Smo siRNA at 0.7 to 1.4 uM by RT-PCR analysis; type: cell-based
How it was run: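 PANC1 cells transfected with Smo siRNA (non-targeting siRNA at same concentration as control), Smo depletion confirmed by Western blot; treated cells then assayed for Ptch mRNA by real-time quantitative RT-PCR.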

| Structure (SMILES) | IC50 [1] | pIC50 (PANC-1 [2]) | pIC50 (DU-145) | pIC50 [1] | pIC50 [3] | other results |
| --- | --- | --- | --- | --- | --- | --- |
| CC(=O)O[C@H]1[C@H](Oc2c(-c3ccc(O)cc3)oc3cc(O)cc(O)c3c2=O)O[C@@H](C)[C@H](O)[C@H]1O | Not Active |  |  |  |  |  |
| C[C@@H]1O[C@@H](Oc2c(-c3ccc(O)c(O)c3)oc3cc(O)cc(O)c3c2=O)[C@H](O)[C@H](O)[C@H]1O [QUERCITRIN] | Not Active |  |  |  |  |  |
| O=c1c(O[C@@H]2O[C@@H](CO)[C@H](O)[C@H]2O)c(-c2ccc(O)cc2)oc2cc(O)cc(O)c12 [JUGLANIN] |  | 5.74 | 5.62 | 5.70 | < 4.00 |  |
| CO[C@@H]1[C@@H](O)[C@H](C)O[C@@H](Oc2c(-c3ccc(O)c(O)c3)oc3cc(O)cc(O)c3c2=O)[C@@H]1O |  | 6.15 | 6.10 | 6.30 | < 4.00 | inhibition (PANC-1 [4]): Dose-dependent effect; inhibition (PANC-1 [5]): Active; inhibition (PANC-1 [6]): Dose-dependent effect; inhibition (PANC-1 [7]): Active; inhibition (PANC-1 [8]): Active |
| C[C@@H]1O[C@@H](OC[C@H]2O[C@@H](Oc3c(-c4ccc(O)c(O)c4)oc4cc(O)cc(O)c4c3=O)[C@H](O)[C@@H](O)[C@@H]2O)[C@H](O)[C@H](O)[C@H]1O [RUTIN] | Not Active |  |  |  |  |  |
| CO[C@@H]1[C@@H](O)[C@H](C)O[C@@H](OC[C@@]2(O)CO[C@@H](Oc3c(-c4ccc(O)c(O)c4)oc4cc(O)cc(O)c4c3=O)[C@@H]2O)[C@@H]1O |  | 4.70 | 4.66 | 4.72 | < 4.00 |  |
| COc1ccc(-c2oc3cc(O)cc(O)c3c(=O)c2O[C@@H]2O[C@@H](C)[C@H](O)[C@@H](O)[C@H]2O)cc1 | Not Active |  |  |  |  |  |
| C[C@@H]1O[C@@H](Oc2c(-c3ccc(O)cc3)oc3cc(O)cc(O)c3c2=O)[C@H](O)[C@H](O)[C@H]1O [AFZELIN] | Not Active |  |  |  |  |  |
